# Source: PubChem BioAssay (Broad Institute)
# T cruzi growth-1: T. cruzi intracellular proliferation inhibitors, primary screen, cell-based, beta-gal Tulahuen parasites, NIH3T3 host, luminescence; 5.9% of 77,000 active; T. cruzi beta-gal in NIH3T3, GalScreen luminescence, 90 h; inhibition, % at 8.34 µM;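 active = mean inhibition above about 93%, with at least 55% of replicates each passing it, limit read from the data, passing the limit was not always enough; inconclusive = only one of those two conditions holds; inactive = neither condition holds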
# GASC1 inh: inhibitors of GASC-1 (KDM4C) histone demethylase, primary screen, biochemical, single concentration HTS; 0.15% of 96,000 active; inhibition, % at 12.5 µM; GST-KDM4C 2-372, H3K9me3 peptide, LANCE TR-FRET; Lysine-specific demethylase 4C (Homo sapiens), Q9H3R0;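 active = mean replicate inhibition above about 25%, with at least 55% of replicates also reaching it, limit read from the data, passing the limit was not always enough; inconclusive = only one of those two conditions met; inactive = neither condition met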
# Target sequence (Q9H3R0 2-372 limits assumed): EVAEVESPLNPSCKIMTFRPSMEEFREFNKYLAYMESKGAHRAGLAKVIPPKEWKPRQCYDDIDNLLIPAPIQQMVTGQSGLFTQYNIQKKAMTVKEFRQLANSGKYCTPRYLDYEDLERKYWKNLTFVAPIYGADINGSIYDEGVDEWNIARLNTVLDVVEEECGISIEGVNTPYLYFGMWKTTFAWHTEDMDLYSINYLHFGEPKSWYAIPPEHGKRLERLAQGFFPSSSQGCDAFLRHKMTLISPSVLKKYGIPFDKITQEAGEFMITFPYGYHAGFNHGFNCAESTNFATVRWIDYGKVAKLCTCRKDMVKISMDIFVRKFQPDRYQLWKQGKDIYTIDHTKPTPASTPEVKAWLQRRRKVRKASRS
#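 Compound: one test concentration per compound; Material: GST-GASC-1 enzyme fragment 2-372; Amount: GASC-1 enzyme at 10 nM final in reaction; Also added: H3K9me3 peptide substrate, Fe(II), 2-oxoglutarate; Technique: LANCE TR-FRET; Times: 30 min demethylation and 1 h detection at room temperature.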
# IDH1 mut inh: inhibitors of IDH1 R132H reductase, primary screen, biochemical, plate reader, single point; Isocitrate dehydrogenase [NADP] cytoplasmic (Homo sapiens), O75874; diaphorase/resazurin fluorescence, 60 min; inhibition, % at 10 µM; 0.18% of 70,000 active; in the data active = inhibition above about 34%; inconclusive = no clear call, values can overlap the other calls; inactive = below about 11%;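 note: 0% = DMSO and 100% = no enzyme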
# T cruzi growth-2: T. cruzi intracellular proliferation inhibitors, confirmation, cell-based, NIH3T3 host, beta-gal parasite, luminescence, cherry-pick | shares compounds with T cruzi growth-1 | inhibition, % at 8.35 µM | T. cruzi beta-gal in NIH3T3, GalScreen luminescence, 90 h | 72% of 5,600 active;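 active = mean replicate inhibition above about 95% and at least 55% of replicates individually reaching it, limit read from the data; inconclusive = only one of the two criteria is met; inactive = neither criterion is met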
# T cruzi growth-3: inhibitors of intracellular T. cruzi replication, confirmation, NIH3T3 host cells, beta-gal parasites, cherry-pick, set 2; 21% of 5,600 active; shares compounds with T cruzi growth-1; inhibition, % at 2.09 µM; T. cruzi beta-gal in NIH3T3, GalScreen luminescence, 90 h;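 active = mean inhibition above about 95%, with at least 55% of replicates also reaching it, limit read from the data; inconclusive = meets just one of the two conditions; inactive = meets neither condition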;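 note: plate controls were neutral control median for no effect and positive control median for full effect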
# 3T3 cytotox: cytotoxicity in mouse NIH/3T3 fibroblasts, confirmation, cytotoxicity control for T. cruzi proliferation inhibitor project, cell-based, cherry-pick, single point; shares compounds with T cruzi growth-1; 14% of 5,600 active; AID 651742, 2012; cytotoxicity (signal decrease), % at 8.35 µM; NIH/3T3 viability, CellTiter-Glo ATP luminescence, 90 h;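 active = mean signal decrease across replicates above about 35% based on untreated-well scatter, with enough replicates individually passing, limit read from the data; inconclusive = no rule stated though some were filed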;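 note: 0% = median of neutral control wells and 100% = median of positive control wells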
# NIH3T3 tox 2: NIH/3T3 fibroblast cytotoxicity, confirmation, cytotoxicity control, cell-based, cherry-pick, single point, set 2; shares compounds with T cruzi growth-1; NIH/3T3 viability, CellTiter-Glo ATP luminescence, 90 h; inhibition, % at 24.9 µM; 56% of 5,600 active;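 active = mean loss of cell viability signal at or above a set limit, and enough replicates individually reaching it; inconclusive = meets only the mean limit or only the replicate share; inactive = meets neither condition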;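 note: 0% = median of neutral control wells and 100% = median of positive control wells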
# * = called active by the depositor; ? = inconclusive; · = no result shown; ! = not confirmed by another sample. This is one part of a sample in which hits are shown more often than they occur.
SMILES,T cruzi growth-1,GASC1 inh,IDH1 mut inh,T cruzi growth-2,T cruzi growth-3,3T3 cytotox,NIH3T3 tox 2
CC[C@]1(O)C[C@H]2CN(CCc3c([nH]c4ccccc34)[C@@](C(=O)OC)(c3cc4c(cc3OC)N(C=O)[C@H]3[C@@](O)(C(=O)OC)[C@H](OC(C)=O)[C@@]5(CC)C=CCN6CC[C@]43[C@@H]65)C2)C1,·,·,0,·,·,·,·
C[C@H]1CN([C@@H](C)CO)S(=O)(=O)c2ccc(-c3ccncc3)cc2O[C@@H]1CN(C)C(=O)Nc1ccc(F)cc1,105*,25,59*,102*,89,15,?
C[C@@H]1CN([C@H](C)CO)C(=O)Cc2cc(NC(=O)c3ccncc3)ccc2O[C@@H]1CN(C)Cc1ccc(Oc2ccccc2)cc1,76,-1,-1,·,·,·,·
CC(=O)N(C)C[C@@H]1Oc2cc(C#CC3CCCCC3)ccc2S(=O)(=O)N([C@@H](C)CO)C[C@H]1C,84,-1,·,·,·,·,·
C[C@H]1CN([C@@H](C)CO)S(=O)(=O)c2ccc(C#Cc3ccccc3)cc2O[C@H]1CN(C)C(=O)Nc1ccccc1,3,0,0,·,·,·,·
C[C@H]1CN([C@@H](C)CO)S(=O)(=O)c2ccc(C#CCN(C)C)cc2O[C@H]1CN(C)Cc1ccncc1,28,4,0,·,·,·,·
COc1ccc(NC(=O)Nc2ccc3c(c2)[C@@H]2C[C@H](CC(=O)NCCc4ccccc4)O[C@@H](CO)[C@@H]2O3)cc1,176*,-2,1,105*,?,7,11
COc1ccc(-c2ccc([C@H]3[C@@H](CO)N4CCCCN(S(=O)(=O)c5cccs5)C[C@@H]34)cc2)cc1,107*,-1,·,116*,89,23,10
Cc1ccc(S(=O)(=O)N(C)C[C@H]2OCCCC[C@@H](C)Oc3ccc(NC(=O)Nc4ccc5c(c4)OCO5)cc3C(=O)N([C@@H](C)CO)C[C@H]2C)cc1,·,0,1,·,·,·,·
C[C@@H]1C[C@H]2OC[C@@]3(C)CCC[C@](C)(C23)[C@@]1(O)CCc1ccoc1 (stereo not given in full),·,·,0,·,·,·,·
COc1cccc(-c2ccc([C@H]3[C@H](CO)N4CCCCN(CC5CCOCC5)C[C@@H]34)cc2)c1,91,·,·,·,·,·,·
COc1ccc(OC)c(S(=O)(=O)N2CCC(C(=O)Nc3ccccc3F)CC2)c1,·,·,0,·,·,·,·
C[C@H](CO)N1C[C@H](C)[C@H](CN(C)C(=O)Nc2ccc(C(F)(F)F)cc2)OCCCC[C@H](C)Oc2ccc(NC(=O)c3ccncc3)cc2C1=O,107*,0,·,109*,99*,23,37*
CCOC(=O)c1c(NC(=O)C2CC(c3cccc(Br)c3)=NO2)sc(C(=O)OC)c1C (stereo not given),·,·,0,·,·,·,·
CN(C)c1ccc2c(c1)[C@H]1C[C@H](CC(=O)NCc3ccc(Oc4ccccc4)cc3)O[C@@H](CO)[C@H]1O2,132*,0,-2,107*,105*,-3,?
Cc1cccc(S(=O)(=O)N2CCCCN3[C@H](CO)[C@H](c4ccc(-c5ccccc5)cc4)[C@H]3C2)c1,62,·,·,·,·,·,·
COc1cccc(-c2ccc3c(c2)O[C@@H](CN(C)C(=O)c2ccccc2F)[C@H](C)CN([C@H](C)CO)S3(=O)=O)c1,·,-2,-2,·,·,·,·
O=C(Nc1cccc(Cl)c1)N[C@@H]1CC[C@@H](CCn2cc(Cc3ccccc3)nn2)O[C@@H]1CO,?,1,0,98*,71,31,33*
CCc1ccc(CCC(=O)Nc2cc(C(F)(F)F)ccc2Cl)o1,·,·,0,·,·,·,·
CCn1c(SCC(=O)Nc2cccc(C(F)(F)F)c2)nnc1-c1c[nH]c2ccccc12,·,·,0,·,·,·,·
CC(=O)O[C@@H]1CC(=O)OC(C)(C)C2CC(=O)[C@]3(C)C(CC[C@@]4(C)[C@H](c5ccoc5)OC(=O)[C@H]5O[C@]543)[C@]21C (stereo not given in full),·,·,1,·,·,·,·
Cc1nc(C)c(C(=O)C2C(=O)C(=O)N(CCN3CCOCC3)C2c2cccs2)s1 (stereo not given),·,·,0,·,·,·,·
O=C(c1ccncc1)N1CCCCN2[C@H](CO)[C@H](c3ccc(-c4ccccc4)cc3)[C@@H]2C1,119*,-1,·,82,6,-9,18
COC(=O)C1=CC(O[C@@H]2O[C@H](CO)[C@@H](O)[C@H](O)[C@H]2O)=C[C@H]2[C@]3(C)C[C@@H](c4ccoc4)OC(=O)[C@H]3CC[C@@]12C,·,·,0,·,·,·,·
N#C[C@@H]1[C@@H](c2ccccc2)[C@@H](CO)N1C(=O)c1cccnc1,22,0,·,·,·,·,·
SMILES,T cruzi growth-1,GASC1 inh,IDH1 mut inh,T cruzi growth-2,T cruzi growth-3,3T3 cytotox,NIH3T3 tox 2
COc1ccccc1-c1cc(=O)c2c(O[C@@H]3O[C@H](CO)[C@@H](O)[C@H](O)[C@H]3O)cc(OC)c(OC)c2o1,·,·,-1,·,·,·,·
O=S(=O)(Cc1ccccc1)N1CCCCN2[C@H](CO)[C@H](c3ccc(-c4cccnc4)cc3)[C@@H]2C1,89,0,·,·,·,·,·
COCCNS(=O)(=O)c1ccc(Cl)c(Cl)c1OC,·,·,-1,·,·,·,·
C[C@@H]1CN([C@H](C)CO)S(=O)(=O)c2ccc(Br)cc2O[C@H]1CN(C)C(=O)C1CCCCC1,100*!,1,·,34,0,10,48*
O=C(Cc1ccncc1)N1CC[C@@H]2[C@H]1c1cc(-c3ccccc3F)ccc1N[C@@H]2CO,118*,1,·,99*,27,-7,11
Cn1nnnc1SCC(=O)Nc1ccc([N+](=O)[O-])cc1,·,·,1,·,·,·,·
COc1ccc(CN(C)C[C@@H]2OCCCC[C@H](C)Oc3ccc(NS(=O)(=O)c4ccc(Cl)cc4)cc3C(=O)N([C@H](C)CO)C[C@H]2C)cc1,?,0,0,97*,110*,31,103*
C[C@@H]1CN([C@H](C)CO)C(=O)c2cc(C#CCc3ccccc3)cnc2O[C@@H]1CN(C)Cc1cccc(F)c1,-5,0,0,·,·,·,·
C[C@@H]1CN([C@H](C)CO)S(=O)(=O)c2ccc(C#Cc3ccccc3)cc2O[C@H]1CN(C)S(=O)(=O)c1cn(C)cn1,99*,-2,-4,107*,37,67*,51*
CCOC(=O)c1sc2ncn(CC(=O)Nc3ccc(OC)cc3)c(=O)c2c1C,·,·,0,·,·,·,·
C[C@H]1CN([C@@H](C)CO)S(=O)(=O)c2ccc(C#Cc3ccccc3)cc2O[C@H]1CN(C)C(=O)c1ccccn1,67,·,0,·,·,·,·
CCS(=O)(=O)N1CCCCN2[C@H](CO)[C@H](c3ccc(-c4cccc(C#N)c4)cc3)[C@H]2C1,128*,-2,·,97*,53,53*,46*
CCN(CC(=O)Nc1ccccc1SC)S(=O)(=O)c1ccc2ccccc2c1,·,·,0,·,·,·,·
